# Experimental data: the array DNA melting data of Ke et al. (doi:10.1101/2024.01.08.574731)
# Key:
# [1] = folding enthalpy; higher = less favourable; fluorescence melt of hairpins on a sequencing array, two-state fit; settings: sodium 0.088 M
# Procedure, shortened: (§1)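 In 50 mM Na-HEPES pH 8.0 containing 25 mM NaCl, hairpins from the library on a sequenced MiSeq flow cell were imaged for Cy3 fluorescence at 2.5 °C steps up to 60 °C, with Cy3 and quencher oligos annealed. After normalisation to pre-quench Cy3 and to control constructs, two-state fits with bootstrapping gave melting temperature and folding enthalpy. Four replicates were combined by inverse-variance weighting, and fitted temperatures were shifted up by 9.35 °C to match UV melts.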
# [2] = melting temperature; fluorescence melt of hairpins on a sequencing array, two-state fit, raised by 9.35 °C to match UV melts; settings: sodium 0.088 M
# Procedure, shortened: as §1
Sequence,folding enthalpy [1],Tm [2]
GGCTGGCCGAAAGGCGCC (((..(((....)))))),-16.4 kcal/mol,61 °C
GCTGACGGAAACGTTAGC (((.(((....))).))),-43 kcal/mol,53.6 °C
GTGTCTGGAAACAGATGC (..((((....))))..),-20.7 kcal/mol,40.2 °C
GCCGCGCGAAAGCCCAGC ((.(.((....)).).)),-12.7 kcal/mol,29.9 °C
GATCCGACTTCGGATC ((((((....)))))),-39.6 kcal/mol,57.4 °C
GCAGTACGAAAGTAATGC (((.(((....))).))),-40 kcal/mol,55.4 °C
GGACACACGAAAGTGTCC (((..(((....)))))),-30.7 kcal/mol,57.9 °C
GATTTGGGAAACCAAATC (((((((....))))))),-40.9 kcal/mol,55 °C
GCGAGATCGAAAGATCGC (((..(((....)))))),-24.3 kcal/mol,52.1 °C
CGGGTGCGGAAACGCCCG (((..(((....)))))),-23.4 kcal/mol,55.7 °C
GCTCTGCGAAAGCCAAGC (((..((....))..))),-13.9 kcal/mol,34.8 °C
GTTCTCGAAAGAGAAC ((((((....)))))),-35.2 kcal/mol,61 °C
GGACGCGAAAGCGATCC ((((((....))).))),-16.7 kcal/mol,57.4 °C
GATCTTGTTCAAGATC ((((((....)))))),-43.4 kcal/mol,49.1 °C
GTGGTCGAAAGACGCAC ((((((....))).))),-16.3 kcal/mol,49.3 °C
GATCGCTCGAGCGATC ((((((....)))))),-42.1 kcal/mol,67.6 °C
GGATTTGGAAACAAGTCC (((.(((....))).))),-31.5 kcal/mol,42.7 °C
CGACGCGGAAACGCCTCG (((.(((....))).))),-23.9 kcal/mol,41.5 °C
GTAGAATCGAAAGATTAC (((..(((....)))))),-11 kcal/mol,27.3 °C
GCATAGCGAAAGCGTTGC (((..((....))..))),-27.1 kcal/mol,56.8 °C
GGCCACGAAAGTGTTGCC ((((((....)))..))),-16.7 kcal/mol,49.9 °C
GGGCCGACGAAAGTCCCC (((..(((....)))))),-12 kcal/mol,43.8 °C

Sequence,folding enthalpy [1],Tm [2]
GATCACTCCGGTGATC ((((((....)))))),-37.8 kcal/mol,56.9 °C
GATCGGTCTCCGATC ((((((...)))))),-43.1 kcal/mol,57.4 °C
GTGTAGGGAAACCTATAC ((.((((....)))).)),-24.8 kcal/mol,38.2 °C
GTAGGGACGAAAGTCTAC (((..(((....)))))),-12 kcal/mol,30 °C
CGGACTCGGAAACGACCG (((..(((....)))))),-17.5 kcal/mol,32.9 °C
GTATAATCGAAAGATTAC (((..(((....)))))),-10.9 kcal/mol,30 °C
GCATTGCGAAAGCATGC (((.(((....)))))),-34.3 kcal/mol,55.7 °C
GCACTCGAAAGAGCTTGC ((((((....)))..))),-19.1 kcal/mol,36.6 °C
GAATTAGGAAACTGATTC ((((.((....)).)))),-19.8 kcal/mol,33.7 °C
GGTTGAGGAAACTCAATC (.(((((....))))).),-28.3 kcal/mol,43.4 °C
GTTTATGGAAACATAAAC (((((((....))))))),-38.1 kcal/mol,50 °C
GGTCGCGAAAGCGGGACC ((((((....)))..))),-18.9 kcal/mol,52.1 °C
GGCATCGGAAACGGTGCC ((((.((....)).)))),-29.8 kcal/mol,60.5 °C
GGGTAAGGAAACTTACTC (.(((((....))))).),-23.7 kcal/mol,37.9 °C
GTTGGCGGAAACACCAAC (((((.(....).))))),-36 kcal/mol,47.4 °C
GGTCACGAAAGTGGAACC ((((((....)))..))),-18.3 kcal/mol,40.5 °C
GCACTCCGAAAGGAATGC (((.(((....))).))),-38.6 kcal/mol,51.1 °C
GCCCGGGGAAACTCGGGC (((((.(....).))))),-37.5 kcal/mol,67.2 °C
GCCTCCGAAAGGAAGGC ((((((....))).))),-31.9 kcal/mol,62 °C
GATCAGCAGTCTGATC ((((((....)))))),-34.4 kcal/mol,48.8 °C
GCCACAGGAAACCATGGC ((((..(....)..)))),-22.8 kcal/mol,33.3 °C
GCTGCAACGAAAGTTAGC (((..(((....)))))),-17.2 kcal/mol,39.8 °C
